The pIC50 is the negative decadic logarithm of the IC50, by convention in mol/L. High values mean a low IC50, low ones a high IC50.

From ChEMBL document CHEMBL4311956, “A Qualified Success: Discovery of a New Series of ATAD2 Bromodomain Inhibitors with a Novel Binding Mode Using High-Throughput Screening and Hit Qualification” (J Med Chem, 2019) come the findings set out here.

For experiment [1], the target named is Nucleosome-remodeling factor subunit BPTF (Homo sapiens, UniProt Q12830). As to the kind of experiment: Inhibition of BPTF (unknown origin) by TR-FRET assay. For orientation: TR-FRET usually uses a lanthanide donor and a delayed reading to cut background.
Experiment [2] is filed under the species Homo sapiens. The experiment can be described thus: Selectivity ratio, ratio of inhibition of BRPF3 (unknown origin) to Displacement of biotinylated H4 peptide from ATAD2B bromodomain (unknown origin) by TR-FRET assay.
The species entered for experiment [3] is Homo sapiens. The experiment can be described thus: Selectivity ratio, ratio of displacement of Alexa Fluor 647 labelled ligand from His6-tagged BRD4 BD1 (1 to 477 residues)/BD2 Y390A mutant (unknown origin) to displacement of SGRG-K(Ac)-GG-K(Ac)-GLG-K(Ac)-GGAKRHRKV-biotin) from His6/FLAG-tagged TEV fused ATAD2 bromodomain (981 to 1121 residues) expressed in Escherichia coli BL21(DE3) cells.

Experiment [4] deals with Bromodomain-containing protein 2 (Homo sapiens, UniProt P25440, Y113A). The experiment can be described thus: Displacement of Alexa Fluor 647 labelled ligand from His6-tagged BRD2 BD2 (1 to 473 residues)/BD1 Y113A mutant (unknown origin) after 30 mins by TR-FRET assay. In short, it runs like this: (§1)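 BET selectivity by TR-FRET fluoroligand displacement. Uses tandem BET bromodomain constructs carrying a mutation in the non-assayed bromodomain.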

In the next experiment the target is CREB-binding protein (Homo sapiens, UniProt Q92793). The experiment can be described thus: Inhibition of CREBBP (unknown origin) by TR-FRET assay.
Experiment [5] addresses Bromodomain-containing protein 9 (Homo sapiens, UniProt Q9H8M2). The experiment can be described thus: Inhibition of BRD9 (unknown origin) by TR-FRET assay.
Experiment [6] deals with Bromodomain-containing protein 3 (Homo sapiens, UniProt Q15059, Y348A). As to the kind of experiment: Displacement of Alexa Fluor 647 labelled ligand from His6-tagged BRD3 BD1(1 to 435 residues)/BD2 Y348A mutant (unknown origin) after 30 mins by TR-FRET assay. In short, it runs like this:
as §1

In experiment [7] the target is T1, ATPase family AAA domain-containing protein 2 (Homo sapiens, UniProt Q6PL18).
T1 sequence (Q6PL18 whole entry): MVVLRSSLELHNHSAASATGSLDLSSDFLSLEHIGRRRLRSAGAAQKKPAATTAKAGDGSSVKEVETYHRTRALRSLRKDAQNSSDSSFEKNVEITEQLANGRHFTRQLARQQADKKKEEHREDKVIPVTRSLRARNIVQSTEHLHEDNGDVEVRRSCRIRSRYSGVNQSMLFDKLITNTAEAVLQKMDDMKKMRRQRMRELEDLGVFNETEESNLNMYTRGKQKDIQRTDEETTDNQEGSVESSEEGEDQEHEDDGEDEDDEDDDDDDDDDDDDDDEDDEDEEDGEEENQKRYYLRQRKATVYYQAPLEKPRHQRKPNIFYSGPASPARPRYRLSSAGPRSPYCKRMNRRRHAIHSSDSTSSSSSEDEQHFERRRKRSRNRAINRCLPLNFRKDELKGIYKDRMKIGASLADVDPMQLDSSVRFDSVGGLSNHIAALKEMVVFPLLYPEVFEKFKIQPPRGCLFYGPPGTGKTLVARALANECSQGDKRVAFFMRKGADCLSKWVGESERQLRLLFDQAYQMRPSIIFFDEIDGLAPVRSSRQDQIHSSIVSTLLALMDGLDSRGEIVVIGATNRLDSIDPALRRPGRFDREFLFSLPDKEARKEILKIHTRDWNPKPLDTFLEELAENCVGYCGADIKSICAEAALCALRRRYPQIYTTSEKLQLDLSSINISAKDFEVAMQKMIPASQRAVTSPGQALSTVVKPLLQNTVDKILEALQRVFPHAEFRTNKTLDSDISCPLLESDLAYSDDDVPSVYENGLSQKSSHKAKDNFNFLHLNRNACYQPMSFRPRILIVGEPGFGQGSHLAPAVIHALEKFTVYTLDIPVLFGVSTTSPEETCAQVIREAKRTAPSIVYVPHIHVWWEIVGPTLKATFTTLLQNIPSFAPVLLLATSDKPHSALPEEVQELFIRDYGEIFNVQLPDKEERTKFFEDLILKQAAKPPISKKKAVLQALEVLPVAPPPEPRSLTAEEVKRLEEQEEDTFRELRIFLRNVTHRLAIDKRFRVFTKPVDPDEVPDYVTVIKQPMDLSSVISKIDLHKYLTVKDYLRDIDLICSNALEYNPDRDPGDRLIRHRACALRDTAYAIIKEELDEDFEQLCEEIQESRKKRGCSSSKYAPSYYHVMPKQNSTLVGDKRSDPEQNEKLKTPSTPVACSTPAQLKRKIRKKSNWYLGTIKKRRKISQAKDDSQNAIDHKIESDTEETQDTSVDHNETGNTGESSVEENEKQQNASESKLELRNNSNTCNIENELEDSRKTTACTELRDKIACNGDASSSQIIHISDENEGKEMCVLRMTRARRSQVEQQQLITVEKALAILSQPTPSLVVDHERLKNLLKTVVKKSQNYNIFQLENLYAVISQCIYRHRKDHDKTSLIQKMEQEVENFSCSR
As to the kind of experiment: Inhibition of ATAD2 bromodomain in human HUT78 chromatin lysate after 2 hrs by bromosphere competition binding assay. In short, it runs like this: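 Bromosphere chemoproteomic assay. Measures competitive inhibition of binding of endogenous full-length ATAD2 from Hut-78 cells.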

Experiment [8] addresses ATPase family AAA domain-containing protein 2B (Homo sapiens, UniProt Q9ULI0). As to the kind of experiment: Displacement of biotinylated H4 peptide from ATAD2B bromodomain (unknown origin) by TR-FRET assay.
The species entered for experiment [9] is Homo sapiens. As to the kind of experiment: Selectivity ratio, ratio of inhibition of TAF1 BD2 (unknown origin) to displacement of SGRG-K(Ac)-GG-K(Ac)-GLG-K(Ac)-GGAKRHRKV-biotin) from His6/FLAG-tagged TEV fused ATAD2 bromodomain (981 to 1121 residues) expressed in Escherichia coli BL21(DE3) cells.
Another experiment concerns the target Peregrin (Homo sapiens, UniProt P55201). The experiment can be described thus: Inhibition of BRPF1 (unknown origin) by TR-FRET assay.
In experiment [10] the target is Bromodomain-containing protein 1 (Homo sapiens, UniProt O95696). As to the kind of experiment: Inhibition of BRPF2 (unknown origin) by TR-FRET assay.
The target of experiment [11] is Bromodomain-containing protein 2 (Homo sapiens, UniProt P25440, Y386A). As to the kind of experiment: Displacement of Alexa Fluor 647 labelled ligand from His6-tagged BRD2 BD1 (1 to 473 residues)/BD2 Y386A mutant (unknown origin) after 30 mins by TR-FRET assay. The procedure, abridged:
as §1

Experiment [12] addresses Bromodomain and PHD finger-containing protein 3 (Homo sapiens, UniProt Q9ULD4). The experiment can be described thus: Inhibition of BRPF3 (unknown origin) by TR-FRET assay.

pIC50: −log10 of the molar value.

Chain of Bromodomain-containing protein 9 (Q9H8M2 whole entry, the tested form may be a part): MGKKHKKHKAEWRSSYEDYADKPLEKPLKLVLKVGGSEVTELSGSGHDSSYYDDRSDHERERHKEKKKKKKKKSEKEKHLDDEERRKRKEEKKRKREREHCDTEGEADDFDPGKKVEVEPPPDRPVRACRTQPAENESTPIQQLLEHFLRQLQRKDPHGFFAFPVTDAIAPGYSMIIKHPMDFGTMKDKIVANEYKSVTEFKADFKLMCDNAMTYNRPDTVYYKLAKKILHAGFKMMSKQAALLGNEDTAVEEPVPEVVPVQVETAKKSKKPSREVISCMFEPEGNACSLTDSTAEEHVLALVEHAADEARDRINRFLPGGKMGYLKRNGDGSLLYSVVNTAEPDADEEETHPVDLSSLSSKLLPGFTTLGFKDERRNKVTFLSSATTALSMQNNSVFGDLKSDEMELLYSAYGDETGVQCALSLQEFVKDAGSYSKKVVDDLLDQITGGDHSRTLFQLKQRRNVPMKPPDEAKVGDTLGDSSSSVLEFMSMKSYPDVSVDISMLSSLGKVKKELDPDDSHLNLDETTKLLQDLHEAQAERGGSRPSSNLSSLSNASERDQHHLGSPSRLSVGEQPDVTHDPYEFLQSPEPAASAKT
Chain of Bromodomain-containing protein 2 (Homo sapiens, UniProt P25440, Y386A) (P25440 whole entry Y386A, the tested form may be a part): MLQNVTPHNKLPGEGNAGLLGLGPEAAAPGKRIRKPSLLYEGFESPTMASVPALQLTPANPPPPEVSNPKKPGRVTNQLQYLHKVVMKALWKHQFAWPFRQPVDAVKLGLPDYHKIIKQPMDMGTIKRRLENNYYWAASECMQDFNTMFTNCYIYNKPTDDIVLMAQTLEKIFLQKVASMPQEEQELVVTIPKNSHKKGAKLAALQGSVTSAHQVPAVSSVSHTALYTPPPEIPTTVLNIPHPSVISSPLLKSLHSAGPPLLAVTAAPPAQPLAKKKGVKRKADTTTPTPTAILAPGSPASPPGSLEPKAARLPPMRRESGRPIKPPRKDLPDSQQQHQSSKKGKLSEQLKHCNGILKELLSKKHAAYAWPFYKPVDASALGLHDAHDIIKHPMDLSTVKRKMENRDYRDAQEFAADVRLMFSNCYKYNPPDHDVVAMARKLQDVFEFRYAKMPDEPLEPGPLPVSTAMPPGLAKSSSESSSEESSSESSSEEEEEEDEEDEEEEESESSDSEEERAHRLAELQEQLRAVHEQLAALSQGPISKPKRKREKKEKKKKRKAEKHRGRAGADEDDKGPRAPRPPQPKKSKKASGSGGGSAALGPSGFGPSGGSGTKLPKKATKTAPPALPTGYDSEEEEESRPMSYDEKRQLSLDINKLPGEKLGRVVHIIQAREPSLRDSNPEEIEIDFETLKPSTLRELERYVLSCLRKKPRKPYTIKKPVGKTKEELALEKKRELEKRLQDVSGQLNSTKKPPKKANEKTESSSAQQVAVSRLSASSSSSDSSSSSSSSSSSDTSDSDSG
Chain of CREB-binding protein (Q92793 whole entry): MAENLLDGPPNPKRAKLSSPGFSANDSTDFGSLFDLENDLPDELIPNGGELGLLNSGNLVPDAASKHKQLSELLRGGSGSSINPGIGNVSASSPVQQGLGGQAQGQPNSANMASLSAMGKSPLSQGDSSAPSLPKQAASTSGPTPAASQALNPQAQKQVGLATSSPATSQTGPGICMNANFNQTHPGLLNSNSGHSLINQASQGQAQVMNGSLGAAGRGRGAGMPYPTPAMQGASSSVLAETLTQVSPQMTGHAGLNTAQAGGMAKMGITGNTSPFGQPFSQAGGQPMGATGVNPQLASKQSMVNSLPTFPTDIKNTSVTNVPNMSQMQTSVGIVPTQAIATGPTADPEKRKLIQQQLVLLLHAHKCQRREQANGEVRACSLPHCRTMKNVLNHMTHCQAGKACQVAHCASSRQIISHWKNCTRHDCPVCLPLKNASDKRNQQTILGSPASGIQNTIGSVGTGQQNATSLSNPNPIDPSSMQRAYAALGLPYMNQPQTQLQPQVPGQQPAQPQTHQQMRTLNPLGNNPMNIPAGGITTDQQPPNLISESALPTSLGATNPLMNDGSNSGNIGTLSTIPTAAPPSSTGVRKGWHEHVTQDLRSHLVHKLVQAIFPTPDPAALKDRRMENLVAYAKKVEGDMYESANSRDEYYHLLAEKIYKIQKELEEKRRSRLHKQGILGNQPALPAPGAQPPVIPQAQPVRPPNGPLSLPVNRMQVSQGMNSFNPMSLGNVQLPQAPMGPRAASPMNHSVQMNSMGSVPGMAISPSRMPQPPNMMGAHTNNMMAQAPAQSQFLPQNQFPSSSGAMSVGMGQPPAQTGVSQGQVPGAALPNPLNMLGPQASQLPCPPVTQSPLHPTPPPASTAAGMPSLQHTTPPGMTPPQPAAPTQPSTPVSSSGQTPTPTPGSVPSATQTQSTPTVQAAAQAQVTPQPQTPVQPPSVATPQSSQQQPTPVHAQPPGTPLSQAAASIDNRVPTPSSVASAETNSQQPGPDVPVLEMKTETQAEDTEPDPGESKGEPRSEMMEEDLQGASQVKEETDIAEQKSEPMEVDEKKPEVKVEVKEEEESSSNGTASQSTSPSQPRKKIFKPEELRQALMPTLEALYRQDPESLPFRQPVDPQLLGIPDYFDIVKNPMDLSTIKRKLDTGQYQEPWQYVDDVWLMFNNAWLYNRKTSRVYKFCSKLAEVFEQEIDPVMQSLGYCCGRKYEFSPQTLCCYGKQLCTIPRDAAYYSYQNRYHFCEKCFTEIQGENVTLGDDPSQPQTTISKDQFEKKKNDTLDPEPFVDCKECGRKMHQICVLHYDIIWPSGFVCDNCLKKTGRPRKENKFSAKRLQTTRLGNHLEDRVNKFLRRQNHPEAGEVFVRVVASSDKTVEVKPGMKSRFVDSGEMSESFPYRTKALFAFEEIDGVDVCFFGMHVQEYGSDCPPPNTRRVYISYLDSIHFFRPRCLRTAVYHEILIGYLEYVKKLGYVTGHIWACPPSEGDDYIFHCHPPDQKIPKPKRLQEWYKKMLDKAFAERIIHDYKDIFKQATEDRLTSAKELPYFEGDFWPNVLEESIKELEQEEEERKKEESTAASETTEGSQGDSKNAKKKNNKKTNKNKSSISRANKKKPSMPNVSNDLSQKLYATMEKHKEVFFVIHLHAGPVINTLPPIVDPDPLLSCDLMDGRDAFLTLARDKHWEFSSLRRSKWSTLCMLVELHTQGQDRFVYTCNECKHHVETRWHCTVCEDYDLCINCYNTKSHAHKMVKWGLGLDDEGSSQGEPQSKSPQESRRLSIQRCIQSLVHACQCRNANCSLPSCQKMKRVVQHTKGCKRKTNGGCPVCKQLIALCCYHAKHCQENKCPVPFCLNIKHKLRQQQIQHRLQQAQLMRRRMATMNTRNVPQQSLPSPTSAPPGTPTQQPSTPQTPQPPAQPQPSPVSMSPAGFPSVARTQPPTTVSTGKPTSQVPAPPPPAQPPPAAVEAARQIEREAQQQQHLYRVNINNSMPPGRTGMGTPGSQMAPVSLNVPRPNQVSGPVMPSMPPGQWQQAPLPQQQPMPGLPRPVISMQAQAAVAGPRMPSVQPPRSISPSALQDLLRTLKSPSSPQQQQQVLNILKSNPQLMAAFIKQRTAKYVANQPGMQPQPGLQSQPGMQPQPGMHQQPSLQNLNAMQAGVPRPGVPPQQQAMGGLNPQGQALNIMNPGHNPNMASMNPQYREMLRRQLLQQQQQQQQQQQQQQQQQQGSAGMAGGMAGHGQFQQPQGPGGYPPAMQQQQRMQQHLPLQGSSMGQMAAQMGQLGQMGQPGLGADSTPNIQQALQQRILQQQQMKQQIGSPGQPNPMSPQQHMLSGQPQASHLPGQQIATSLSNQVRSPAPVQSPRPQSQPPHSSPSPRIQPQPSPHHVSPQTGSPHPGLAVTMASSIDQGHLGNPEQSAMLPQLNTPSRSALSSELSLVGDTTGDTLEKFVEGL
Chain of Bromodomain and PHD finger-containing protein 3 (Q9ULD4 whole entry): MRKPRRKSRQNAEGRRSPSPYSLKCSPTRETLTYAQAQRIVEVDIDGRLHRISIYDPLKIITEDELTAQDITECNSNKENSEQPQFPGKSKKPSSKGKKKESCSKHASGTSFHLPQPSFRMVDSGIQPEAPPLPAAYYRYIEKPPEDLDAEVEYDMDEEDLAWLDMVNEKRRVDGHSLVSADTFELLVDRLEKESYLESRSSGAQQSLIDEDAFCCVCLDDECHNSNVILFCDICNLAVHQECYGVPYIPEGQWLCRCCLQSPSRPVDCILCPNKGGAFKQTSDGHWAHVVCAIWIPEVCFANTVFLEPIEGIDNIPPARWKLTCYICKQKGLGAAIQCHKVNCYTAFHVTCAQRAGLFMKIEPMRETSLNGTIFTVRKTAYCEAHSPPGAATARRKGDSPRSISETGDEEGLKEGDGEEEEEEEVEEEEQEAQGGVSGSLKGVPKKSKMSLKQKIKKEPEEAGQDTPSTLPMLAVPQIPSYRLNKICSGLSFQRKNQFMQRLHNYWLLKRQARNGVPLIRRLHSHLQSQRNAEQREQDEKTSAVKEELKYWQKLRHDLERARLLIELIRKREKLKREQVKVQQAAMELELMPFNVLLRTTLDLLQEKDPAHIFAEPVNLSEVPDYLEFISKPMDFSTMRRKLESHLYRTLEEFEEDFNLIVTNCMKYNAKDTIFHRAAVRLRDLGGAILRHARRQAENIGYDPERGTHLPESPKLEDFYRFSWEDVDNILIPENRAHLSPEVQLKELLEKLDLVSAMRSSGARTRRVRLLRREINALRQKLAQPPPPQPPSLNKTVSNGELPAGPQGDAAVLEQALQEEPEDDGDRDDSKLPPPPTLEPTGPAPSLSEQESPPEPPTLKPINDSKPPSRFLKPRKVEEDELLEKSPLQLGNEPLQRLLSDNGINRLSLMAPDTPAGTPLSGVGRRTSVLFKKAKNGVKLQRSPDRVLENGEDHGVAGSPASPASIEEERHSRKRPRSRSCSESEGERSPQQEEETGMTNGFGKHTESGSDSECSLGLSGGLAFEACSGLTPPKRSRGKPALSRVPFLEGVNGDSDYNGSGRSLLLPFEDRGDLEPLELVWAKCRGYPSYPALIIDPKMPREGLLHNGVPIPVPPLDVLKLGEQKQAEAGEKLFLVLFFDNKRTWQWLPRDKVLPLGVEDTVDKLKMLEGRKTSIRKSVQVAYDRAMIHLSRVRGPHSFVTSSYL

With `CC1(C2CC2)NC(=O)N(CC(=O)Nc2ccc(Br)c(S(=O)(=O)N3CCCCC3)c2)C1=O` (racemic), the pIC50 in experiment [1] is 4.20; in [4] it was 4.70; at CREB-binding protein it was under 4.00; in [5] it was under 4.30; in [6], under 4.30; in [7], 5.40. Further, the pIC50 in [8] was 6.30; against Peregrin, under 4.00; in [10] it was 4.90; in experiment [11], under 4.30; in experiment [12], 5.00. The figures for the Selectivity ratio in the experiment listed under Homo sapiens [2], in the experiment listed under Homo sapiens [3] and in the experiment listed under Homo sapiens [9] were over 10, over 100 and over 10, respectively.
